The text below walks through data of article PMC2134812 (The Journal of Cell Biology, 1997).

The term Kd denotes the constant that tells how readily two partners part at equilibrium.

“Also recorded” adds a separate entry of the source.

One assay concerns B5 and SH-SY5Y cells. As to the kind of experiment: Competition of 125I-LIP2 binding. To be noted: 2 μM competitor, preincubated 1 h at 4°C, 10 nM 125I-LIP2. The arrangement: species or system human.
For assay [1], the system named is PC12 cells. Description: F-actin redistribution in PC12 cells. The class given is cell-based, rat. In short, it runs like this: (§1)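 B5 cells and PC12 cells were seeded in RPMI-1640 with 1% horse serum, with PC12 cells on poly-D-lysine. After 18 h, cells were exposed for 2 min at 37°C to test peptide (10−7, 10−8 or 10−9 M) or 100 ng/ml NGF. For PC12, a control peptide was used at 10−6 and 10−7 M. Cells were PBS-washed, fixed in 3% paraformaldehyde for 20 min and permeabilised in 0.1% Triton X-100 for 2 min. F-actin was stained with phallacidin–BODIPY or phalloidin–rhodamine and examined by fluorescence microscopy.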

Assay [2] concerns the target specific receptors (binding sites) for LIP2 on B5 human prostatic adenocarcinoma cells (human (endogenous in B5)). Description: radioligand binding.
The next assay deals with B5 cells. As to the kind of experiment: F-actin redistribution in B5 cells. It counts as cell-based, human. To be noted: 2 min at 37°C; LIP1, LIP2 or 100 ng/ml NGF. In short, it runs like this: as §1
The subject of assay [3] is PC12 cells. As to the kind of experiment: Neurite outgrowth in PC12 cultures. It counts as cell-based, rat. The conditions noted are these: NGF-treated; data not shown.
For assay [4], the system named is Trk protein. The conditions noted are these: ref Kaplan et al., 1991; cited from earlier work.
Assay [5] relates to Trk protein. As to the kind of experiment: Trk tyrosine phosphorylation in B5 cells. To be noted: 200 ng/ml NGF, 5 min. The class given is cell-based, human. In short, it runs like this: (§2)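 Confluent B5 cells or TrkA-overexpressing PC12 cells (10–15-fold TrkA) were stimulated for 5 min with test peptide at 10−9 or 10−7 M, or with NGF at 200 ng/ml. Lysates were immunoprecipitated with a pan-Trk antibody against the TrkA C-terminus and run on 7.5% SDS-PAGE. Blots were probed overnight at 4°C with HRP-anti-phosphotyrosine (1:2,500) and detected by ECL. They were then stripped and reprobed with pan-Trk antibody as a loading control.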

Assay [6] concerns Trk protein. Description: Trk tyrosine phosphorylation in PC12 cells overexpressing TrkA. It counts as cell-based. The conditions noted are these: 200 ng/ml NGF, 5 min. In short, it runs like this: as §2
In another assay the test system is chick embryo DRG ganglia. Description: Neurite outgrowth in dorsal root ganglia. It counts as cell-based. To be noted: 10 ng of mouse NGF; data not shown. The procedure, abridged:
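Dorsal root ganglia were dissected from 9-day-old chick embryos. They were cultured with test peptides at 10−7, 10−8 and 10−9 M, or with 10 ng mouse NGF. Neurite outgrowth was scored.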

As for “vasoactive intestinal peptide [vasoactive intestinal peptide (VIP)]”, in the assay with B5 and SH-SY5Y cells, the “Inhibition of 125I-LIP2 binding (in words)” value (“Inhibition” for short) is recorded as “No significant inhibitory effect”. “[Tyr^8] bradykinin (RPPGFSPYR; Bradykinin; UniProt P01042 381-389, looked up, variant F8Y)”: the “F-actin redistribution, control peptide” value with PC12 cells [1] (10^−6 and 10^−7 M) is recorded as “had no effect”. As for somatostatin, in the assay with B5 and SH-SY5Y cells, the “Inhibition” value is “No significant inhibitory effect”. On the same count and under the same terms, the same measure for methionine enkephalin: “No significant inhibitory effect”.

On to “LIP2 (38aa synthetic peptide, sequence -40 to -3 of the rat NGF precursor), unlabelled”, for which the Kd in assay [2] fell in the range of 0.2 to 0.4 µM. epidermal growth factor: the “Inhibition” value in the assay on B5 and SH-SY5Y cells is reported as “No significant inhibitory effect”. Same read-out and setting: the same measure for vasopressin: “No significant inhibitory effect”; for leupeptin: “No significant inhibitory effect”. Same read-out and setting: the same measure for cytochrome c: “No significant inhibitory effect”; for pepstatin A: “No significant inhibitory effect”; for bombesin: “No significant inhibitory effect”. In the case of “125I-LIP2 (iodinated 38aa synthetic peptide, sequence -40 to -3 of the rat NGF precursor)”, in assay [2], the Kd, high affinity binding site was found to be 0.0028 µM and the Kd, low affinity binding site was 0.048 µM. In the case of neurotensin, the “Inhibition” value in the assay with B5 and SH-SY5Y cells is “No significant inhibitory effect”. The same measure, in the same setting: the same measure for α-melanocyte stimulating hormone: “No significant inhibitory effect”; for ubiquitin: “No significant inhibitory effect”. With substance P, the “Inhibition” value in the assay with B5 and SH-SY5Y cells is given as “No significant inhibitory effect”.

With α2-macroglobulin, the “Inhibition” value with B5 and SH-SY5Y cells is listed as “No significant inhibitory effect”. Same read-out and setting: the same measure for aprotinin: “No significant inhibitory effect”.

B1: NGF: mature 118aa NGF peptide (protein)
chain: SSTHPVFHMGEFSVCDSVSVWVGDKTTATDIKGKEVTVLAEVNINNSVFRQYFFETKCRASNPVESGCRGIDSKHWNSYCTTTHTFVKALTTDEKQAAWRFIRIDTACVCVLSRKATRRG
For B1, in the assay with B5 cells, the F-actin redistribution result is recorded as “neither NGF nor the peptides induced F-actin rearrangement in B5 cells; also recorded: had no effect on B5 cells”. Besides, the “Neurite outgrowth, NGF” value with PC12 cells [3] and in the assay with chick embryo DRG ganglia was “dense neurite outgrowth” in each case. The “Inhibition” value with B5 and SH-SY5Y cells is “did not show any significant inhibition”. In addition, in the assay with PC12 cells [1] (2 min at 37°C, 100 ng/ml NGF), the “F-actin redistribution, NGF” value is reported as “more abundant ruffling”. The “Time to trk tyrosine phosphorylation by NGF” value in the assay with Trk protein [4] is not above 1 min. Moreover, the “Trk tyrosine phosphorylation, NGF” value with Trk protein [5] and in the assay on Trk protein [6] was “phosphorylation of Trk” each time.
